Test results: ChEMBL document CHEMBL5036324 (J Med Chem, 2021)
Active and inactive are the calls of the source. The rule behind the calls is not given here.

Tests used:
[1] = biological target: T1, Toll-like receptor 7 (Homo sapiens) (UniProt Q9NYK1); assay: Agonist activity at human TLR7 expressed in HEK-Blue hTLR7 cells assessed as activation of NFkappaB incubated for 6 to 16 hrs by SEAP reporter gene based assay; format: cell-based; conditions: filed as agonist, time 6-16 hrs
T1 sequence (whole entry): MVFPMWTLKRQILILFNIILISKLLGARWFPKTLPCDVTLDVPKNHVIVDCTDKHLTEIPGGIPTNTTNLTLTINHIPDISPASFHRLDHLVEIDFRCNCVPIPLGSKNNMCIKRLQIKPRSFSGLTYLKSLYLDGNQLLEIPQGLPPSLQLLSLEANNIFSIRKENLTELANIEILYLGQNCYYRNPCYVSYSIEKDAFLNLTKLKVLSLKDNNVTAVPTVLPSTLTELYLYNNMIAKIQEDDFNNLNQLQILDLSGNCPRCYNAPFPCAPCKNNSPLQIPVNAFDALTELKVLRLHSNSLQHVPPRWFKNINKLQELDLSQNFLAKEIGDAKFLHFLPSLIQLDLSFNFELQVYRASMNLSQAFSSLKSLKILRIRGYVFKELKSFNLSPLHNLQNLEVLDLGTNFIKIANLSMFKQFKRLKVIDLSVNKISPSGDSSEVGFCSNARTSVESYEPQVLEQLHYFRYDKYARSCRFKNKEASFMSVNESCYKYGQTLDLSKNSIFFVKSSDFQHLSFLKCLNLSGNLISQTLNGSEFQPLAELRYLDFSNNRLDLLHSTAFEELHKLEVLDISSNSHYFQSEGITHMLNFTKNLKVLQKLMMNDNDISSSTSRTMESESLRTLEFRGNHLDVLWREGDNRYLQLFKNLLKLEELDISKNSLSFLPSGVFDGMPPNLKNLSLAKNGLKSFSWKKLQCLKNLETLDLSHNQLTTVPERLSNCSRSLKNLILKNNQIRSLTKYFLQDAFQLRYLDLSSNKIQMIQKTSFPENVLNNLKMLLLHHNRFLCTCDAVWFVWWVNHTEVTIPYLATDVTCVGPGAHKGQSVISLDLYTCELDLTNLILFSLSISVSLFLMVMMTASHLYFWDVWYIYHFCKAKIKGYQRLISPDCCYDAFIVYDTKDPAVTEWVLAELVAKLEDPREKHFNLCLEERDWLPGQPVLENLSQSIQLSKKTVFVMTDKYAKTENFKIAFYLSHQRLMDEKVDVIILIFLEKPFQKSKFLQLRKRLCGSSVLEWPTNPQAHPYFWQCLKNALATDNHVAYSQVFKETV
Outline: (§1)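 HEK293-derived SEAP reporter cells stably expressing the matching human TLR (2, 3, 4, 7, 8 or 9), kept under selection antibiotics. SEAP is driven by an NF-κB/AP-1-inducible promoter. HEK-Blue Null2-k (no TLR7/8) serves as the parental line. Cells were given escalating concentrations of stimuli for 6−16 h, then SEAP was read with HEK-Blue detection at 620 nm.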

[2] = biological target: T2, Toll-like receptor 8 (Homo sapiens) (UniProt Q9NR97); assay: Agonist activity at human TLR8 expressed in HEK-Blue hTLR8 cells assessed as activation of NFkappaB incubated for 6 to 16 hrs by SEAP reporter gene based assay; format: cell-based; conditions: filed as agonist, time 6-16 hrs; outline: as §1
T2 sequence (whole entry): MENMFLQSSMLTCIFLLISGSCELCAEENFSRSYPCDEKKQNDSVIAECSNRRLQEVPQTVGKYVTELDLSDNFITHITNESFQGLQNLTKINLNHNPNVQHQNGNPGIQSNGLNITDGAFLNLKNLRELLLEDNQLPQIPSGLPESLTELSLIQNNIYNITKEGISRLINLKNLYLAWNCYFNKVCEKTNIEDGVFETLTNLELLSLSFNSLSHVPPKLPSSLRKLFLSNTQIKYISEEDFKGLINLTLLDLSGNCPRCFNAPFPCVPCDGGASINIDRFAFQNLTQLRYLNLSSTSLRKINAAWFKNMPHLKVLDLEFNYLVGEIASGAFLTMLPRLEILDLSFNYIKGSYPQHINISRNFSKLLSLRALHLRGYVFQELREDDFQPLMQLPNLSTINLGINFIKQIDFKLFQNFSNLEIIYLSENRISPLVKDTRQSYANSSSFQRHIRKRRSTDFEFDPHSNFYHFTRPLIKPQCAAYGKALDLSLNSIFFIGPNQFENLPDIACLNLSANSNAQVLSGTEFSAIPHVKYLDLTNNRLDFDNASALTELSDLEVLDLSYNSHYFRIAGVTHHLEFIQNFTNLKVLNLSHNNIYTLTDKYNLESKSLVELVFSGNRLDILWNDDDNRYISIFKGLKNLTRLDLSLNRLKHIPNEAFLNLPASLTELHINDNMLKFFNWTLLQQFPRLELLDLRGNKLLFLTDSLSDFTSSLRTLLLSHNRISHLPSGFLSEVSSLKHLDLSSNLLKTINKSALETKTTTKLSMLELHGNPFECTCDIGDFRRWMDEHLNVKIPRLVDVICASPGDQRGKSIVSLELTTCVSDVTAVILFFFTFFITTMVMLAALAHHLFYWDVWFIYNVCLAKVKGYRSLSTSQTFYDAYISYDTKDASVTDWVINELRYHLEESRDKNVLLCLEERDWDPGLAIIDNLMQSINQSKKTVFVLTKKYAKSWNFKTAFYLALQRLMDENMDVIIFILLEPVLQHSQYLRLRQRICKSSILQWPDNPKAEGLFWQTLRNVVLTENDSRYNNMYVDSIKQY

[3] = biological target: Nuclear factor NF-kappa-B complex (Homo sapiens) (UniProt Q00653+P19838+Q04206); assay: Activation of NF-KappaB in HEK-Blue Null2-k cells incubated for 6 to 16 hrs by SEAP reporter gene based assay; format: cell-based; conditions: time 6-16 hrs; outline: as §1
Sequence of Nuclear factor NF-kappa-B complex (Homo sapiens) (P19838 whole entry, looked up): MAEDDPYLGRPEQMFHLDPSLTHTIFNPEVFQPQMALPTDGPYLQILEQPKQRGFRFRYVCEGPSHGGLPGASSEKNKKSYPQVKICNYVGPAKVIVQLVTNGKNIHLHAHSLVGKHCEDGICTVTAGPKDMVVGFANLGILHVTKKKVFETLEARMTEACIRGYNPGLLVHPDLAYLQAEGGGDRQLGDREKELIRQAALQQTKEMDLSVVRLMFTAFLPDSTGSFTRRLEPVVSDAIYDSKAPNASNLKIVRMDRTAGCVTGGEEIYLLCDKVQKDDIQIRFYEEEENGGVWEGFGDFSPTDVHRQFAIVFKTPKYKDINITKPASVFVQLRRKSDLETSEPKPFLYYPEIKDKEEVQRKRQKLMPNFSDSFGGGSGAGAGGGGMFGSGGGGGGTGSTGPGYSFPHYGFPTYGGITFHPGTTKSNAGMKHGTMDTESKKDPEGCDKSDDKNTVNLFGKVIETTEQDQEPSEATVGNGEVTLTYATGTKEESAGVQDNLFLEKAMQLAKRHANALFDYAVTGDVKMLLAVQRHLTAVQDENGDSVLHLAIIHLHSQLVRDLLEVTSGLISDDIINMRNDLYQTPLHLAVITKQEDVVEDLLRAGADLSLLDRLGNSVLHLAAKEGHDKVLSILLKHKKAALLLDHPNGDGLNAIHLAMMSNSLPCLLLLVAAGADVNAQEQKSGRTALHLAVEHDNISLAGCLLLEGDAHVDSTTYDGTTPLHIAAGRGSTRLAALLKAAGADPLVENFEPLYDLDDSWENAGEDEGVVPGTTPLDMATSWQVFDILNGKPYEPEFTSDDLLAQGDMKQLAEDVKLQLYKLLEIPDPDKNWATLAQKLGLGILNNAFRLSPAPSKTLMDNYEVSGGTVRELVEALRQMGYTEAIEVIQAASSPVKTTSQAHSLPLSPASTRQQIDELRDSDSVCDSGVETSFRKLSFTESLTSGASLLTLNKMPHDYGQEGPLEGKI
Sequence of Nuclear factor NF-kappa-B complex (Homo sapiens) (Q00653 whole entry, looked up): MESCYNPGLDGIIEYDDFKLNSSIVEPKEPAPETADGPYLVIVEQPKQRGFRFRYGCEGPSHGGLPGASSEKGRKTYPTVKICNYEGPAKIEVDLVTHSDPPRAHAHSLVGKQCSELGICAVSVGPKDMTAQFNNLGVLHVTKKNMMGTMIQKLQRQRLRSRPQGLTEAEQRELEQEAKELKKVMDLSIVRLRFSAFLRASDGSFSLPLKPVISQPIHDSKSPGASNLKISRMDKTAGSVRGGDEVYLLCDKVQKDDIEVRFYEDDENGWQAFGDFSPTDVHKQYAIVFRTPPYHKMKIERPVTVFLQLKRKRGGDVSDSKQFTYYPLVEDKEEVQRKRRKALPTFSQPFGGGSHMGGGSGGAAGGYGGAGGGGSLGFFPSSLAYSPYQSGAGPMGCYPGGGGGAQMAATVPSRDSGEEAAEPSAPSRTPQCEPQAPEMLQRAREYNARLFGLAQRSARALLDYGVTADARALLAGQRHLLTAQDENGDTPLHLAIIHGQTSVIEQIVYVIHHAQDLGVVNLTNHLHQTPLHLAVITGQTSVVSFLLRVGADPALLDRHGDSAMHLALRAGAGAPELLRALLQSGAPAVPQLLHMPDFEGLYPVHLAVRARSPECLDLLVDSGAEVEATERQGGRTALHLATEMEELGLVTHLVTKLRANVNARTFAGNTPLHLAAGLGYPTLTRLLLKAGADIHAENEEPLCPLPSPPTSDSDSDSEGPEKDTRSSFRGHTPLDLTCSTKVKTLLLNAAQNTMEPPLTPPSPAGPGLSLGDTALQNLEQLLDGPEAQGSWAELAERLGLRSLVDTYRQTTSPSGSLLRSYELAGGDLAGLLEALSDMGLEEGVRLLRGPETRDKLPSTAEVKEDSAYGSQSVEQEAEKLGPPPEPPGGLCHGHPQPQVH
Sequence of Nuclear factor NF-kappa-B complex (Homo sapiens) (Q04206 whole entry, looked up): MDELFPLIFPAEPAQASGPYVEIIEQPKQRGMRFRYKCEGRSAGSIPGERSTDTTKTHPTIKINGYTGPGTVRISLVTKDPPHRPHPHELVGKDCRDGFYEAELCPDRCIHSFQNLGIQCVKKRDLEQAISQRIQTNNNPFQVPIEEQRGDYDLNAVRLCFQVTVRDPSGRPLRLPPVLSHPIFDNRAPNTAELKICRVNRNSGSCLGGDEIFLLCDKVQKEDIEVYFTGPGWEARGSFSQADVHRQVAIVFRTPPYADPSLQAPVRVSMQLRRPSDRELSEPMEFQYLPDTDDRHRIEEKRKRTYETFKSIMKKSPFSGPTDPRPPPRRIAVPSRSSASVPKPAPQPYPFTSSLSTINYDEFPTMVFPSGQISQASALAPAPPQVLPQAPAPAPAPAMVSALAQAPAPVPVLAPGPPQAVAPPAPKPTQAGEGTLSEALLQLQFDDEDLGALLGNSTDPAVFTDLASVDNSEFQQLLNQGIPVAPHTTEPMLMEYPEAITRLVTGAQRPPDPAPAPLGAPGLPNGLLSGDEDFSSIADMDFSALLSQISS

[4] = Acute toxicity in BALB/c mouse assessed as white discharge from eyes at 15 to 80 mg/kg, ip administered as single dose; format: organism-based; conditions: in vivo, dose 15-80 mg/kg
[5] = Acute toxicity in BALB/c mouse assessed as maximum tolerated dose; conditions: in vivo
[6] = Subacute toxicity in BALB/c mouse assessed as splenomegaly at 15 mg/kg, ip administered as single dose; format: organism-based; conditions: in vivo
Outline: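 Subacute toxicity study in BALB/c mice given ip TLR7/8 agonist. Spleens from treated and control groups were weighed and photographed. Body weight was recorded every day.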

[7] = Acute toxicity in BALB/c mouse assessed as mild diarrhea at 15 to 80 mg/kg, ip administered as single dose measured after 24 hrs; format: organism-based; conditions: in vivo, dose 15-80 mg/kg
[8] = Subacute toxicity in BALB/c mouse assessed as pathological changes in spleen at 15 mg/kg, ip administered as single dose by H and E staining based microscopic analysis; format: organism-based; conditions: in vivo
Outline: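 Subacute toxicity study in BALB/c mice given ip TLR7/8 agonist. Tissues from treated and control mice were examined by hematoxylin and eosin staining.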

Structure (SMILES)	Activity [1]	Activity [2]	Activity [3]	Activity [4]	MTD [5] [mg/kg]	Activity [6]	Activity [7]	Activity [8]
CCCCNc1nc(N)nc2ccc(Cc3ccc(CN(C)C)cc3)nc12	Active	Active	inactive	Toxic	30	Toxic	Non-Toxic	Non-Toxic
COCCNc1nc(N)nc2ccc(Cc3ccc(CN(C)C)cc3)nc12	Active	Active	inactive	Toxic	45	Toxic	Non-Toxic	Non-Toxic
